Published values pooled from the literature.
Each line is one published result; the experiments were not run side by side.

| SMILES | target or system | test | test system | conditions | measurement | result |
| --- | --- | --- | --- | --- | --- | --- |
| CCCN(CCS(C)(=O)=O)Cc1ccc(-c2ccc3ncnc(Nc4ccc(OCc5cccc(F)c5)c(Cl)c4)c3c2)o1 | Trypanosoma brucei | parasite growth | – | – | EC50 | 2000 nM |
| N#Cc1ccc(/C=C/c2nc3ccccc3c(=O)n2-c2cccc(C(=O)NCCO)c2)cc1 | Enterococcus faecium | microbial growth, broth dilution | NCTC7171 | – | MIC | > 128 µg/mL |
| COc1cccc(-n2ncc3c(N/N=C/c4ccc(C(=O)NCCN(C)C)cc4)ncnc32)c1 | Trypanosoma brucei | parasite growth | – | – | EC50 | 251 nM |
| CC(C)C[C@H](NC(=O)[C@H](Cc1ccccc1)NC(=O)c1cnccn1)B(O)O | MB002 | cell growth or viability | – | 7 days | IC50 | 3.13 nM |
| CC(=O)Nc1cccc(-n2c(=O)n(C3CC3)c(=O)c3c(Nc4ccc(I)cc4F)n(C)c(=O)c(C)c32)c1 | Calu-6 | cell growth or viability, resazurin | – | 390 pM, 72 h | viability | 89.4% |
| CCNc1nc(Nc2cc(F)c(C(=O)N3CCOCC3)cc2OC)ncc1C(F)(F)F | MB002 | cell growth or viability | – | 7 days | IC50 | > 10000 nM |
| CC(=O)OCCCn1c(/C=C/c2ccc(C#N)cc2)nc2ccccc2c1=O | Enterococcus faecium | microbial growth, broth dilution | NCTC7171 | – | MIC | > 128 µg/mL |
| COc1ccccc1-c1cc(/C=C2\C(=O)Nc3ncc(Br)cc32)cc(Br)c1O | Trypanosoma brucei | parasite growth | – | – | EC50 | 2510 nM |
| Oc1nc(-c2ccc(C(F)(F)F)cc2)nc2c1CSCC2 | MB002 | cell growth or viability | – | 7 days | IC50 | > 10000 nM |
| COc1cc(Nc2ncc3c(C)nc(-c4cccc(C(F)(F)F)c4)n3n2)cc(OC)c1OC | Trypanosoma brucei | parasite growth | – | – | EC50 | 158 nM |
| O=C(NCCO)c1cccc(-n2c(/C=C/c3ccc(F)cc3)nc3ccccc3c2=O)c1 | Enterococcus faecium | microbial growth, broth dilution | NCTC7171 | – | MIC | > 128 µg/mL |
| O=C(O)c1cn(C2CC2)c2cc(N3CCNCC3)c(F)cc2c1=O | Mycobacterium intracellulare | microbial growth | ATCC23068 | – | IC50 | 690 nM |
| CCN(CCCOc1ccc2c(Nc3cc(CC(=O)Nc4cccc(F)c4)n[nH]3)ncnc2c1)CCOP(=O)(O)O | MB002 | cell growth or viability | – | 7 days | IC50 | 131 nM |
| Nc1nonc1-c1nc2cnccc2n1C1CCCCC1 | Trypanosoma brucei | parasite growth | – | – | EC50 | 1260 nM |
| CO[C@H]1C[C@@H]2CC[C@@H](C)[C@@](O)(O2)C(=O)C(=O)N2CCCC[C@H]2C(=O)O[C@H]([C@H](C)C[C@@H]2CC[C@@H](O)[C@H](OC)C2)CC(=O)[C@H](C)/C=C(\C)[C@@H](O)[C@@H](OC)C(=O)[C@H](C)C[C@H](C)/C=C/C=C/C=C/1C | MB002 | cell growth or viability | – | 7 days | IC50 | 6.5 nM |
| C[C@@H]1[C@H](O)[C@@H](C)/C=C/C=C/C=C/C=C/C=C/C=C/C=C/[C@H](O[C@@H]2O[C@H](C)[C@@H](O)[C@H](N)[C@@H]2O)C[C@@H]2O[C@](O)(C[C@@H](O)C[C@@H](O)[C@H](O)CC[C@@H](O)C[C@@H](O)CC(=O)O[C@H]1C)C[C@H](O)[C@H]2C(=O)O | Candida albicans | microbial growth | ATCC90028 | – | IC50 | 300 nM |
